Laboratory results: ChEMBL document CHEMBL4033779 (J Med Chem, 2018)
≈ marks a conversion by molar mass, not a printed value.

Legend:
[1] = Oral bioavailability in rat dosed as suspension; type: ADME, organism-based; conditions: in vivo
[2] = test system: Human immunodeficiency virus 1; experiment: Antiviral activity against HIV-1 subtype B by p24 ELISA; type: functional; conditions: Human immunodeficiency virus 1, subtype B
[3] = test system: Human immunodeficiency virus 1; experiment: Antiviral activity against HIV-1 subtype C by p24 ELISA; type: functional; conditions: Human immunodeficiency virus 1, subtype C
[4] = test system: Human immunodeficiency virus 1; experiment: Inhibition of [3H]BMS-488043 binding to HIV-1 isolate JRFL gp120 assessed as dissociation half life incubated for 60 mins followed by CD4 addition by scintillation counting method
[5] = test system: Human immunodeficiency virus 1; experiment: Antiviral activity against HIV-1 SF-162 infected in human PM1 cells harboring CCR5 co-receptor after 4 to 6 days by p24 ELISA; type: functional, cell-based; conditions: Human immunodeficiency virus 1, SF-162
[6] = test system: Human immunodeficiency virus 1; experiment: Antiviral activity against HIV-1 89.6 infected in human PM1 cells harboring dual co-receptors after 4 to 6 days by p24 ELISA; type: functional, cell-based; conditions: Human immunodeficiency virus 1, 89.6, PM1
[7] = Aqueous solubility of the compound at pH 2 to 9; type: physicochemical
[8] = test system: Human immunodeficiency virus 1; experiment: Antiviral activity against HIV-1 F1 by p24 ELISA; type: functional; conditions: Human immunodeficiency virus 1, F1
[9] = test system: Human immunodeficiency virus 1; experiment: Antiviral activity against HIV-1 subtype A by p24 ELISA; type: functional; conditions: Human immunodeficiency virus 1, subtype A
[10] = test system: Human immunodeficiency virus 1; experiment: Antiviral activity against HIV-1 isolate CRF02_AG by p24 ELISA; type: functional; conditions: Human immunodeficiency virus 1, isolate CRF02_AG
[11] = test system: Human immunodeficiency virus 1; experiment: Antiviral activity against HIV-1 LAI infected in human MT2 cells harboring CXCR4 co-receptor after 4 to 6 days; type: functional, cell-based; conditions: Human immunodeficiency virus 1, LAI
[12] = test system: Human immunodeficiency virus 1; experiment: Antiviral activity against HIV-1 Bal infected in human PM1 cells harboring CCR5 co-receptor after 4 to 6 days by p24 ELISA; type: functional, cell-based; conditions: Human immunodeficiency virus 1, Bal
[13] = test system: Human immunodeficiency virus 1; experiment: Antiviral activity against HIV-1 subtype F by p24 ELISA; type: functional; conditions: Human immunodeficiency virus 1, subtype F
[14] = test system: Human immunodeficiency virus 1; experiment: Antiviral activity against HIV-1 isolate CRF01_AE by p24 ELISA; type: functional; conditions: Human immunodeficiency virus 1, isolate CRF01_AE
[15] = test system: Human immunodeficiency virus 1; experiment: Antiviral activity against HIV-1 NL4 - 3 infected in human MT2 cells harboring CXCR4 co-receptor after 4 to 6 days; type: functional, cell-based; conditions: Human immunodeficiency virus 1, NL4 - 3, MT2
[16] = test system: Human immunodeficiency virus 1; experiment: Antiviral activity against HIV 1 isolate JRFL by single cycle infectivity assay; type: functional; conditions: Human immunodeficiency virus 1, isolate JRFL
Outline: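 HEK293T producer cells cotransfected with a proviral HIV-1 LAI-Δenv-luc plasmid (firefly luciferase in place of env) and an LTR-driven JR-FL env plasmid. The resulting pseudotyped virions complete only one replication round; infection is read out as luciferase signal.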

[17] = test system: Human immunodeficiency virus 1; experiment: Antiviral activity against HIV-1 JR-FL infected in human PM1 cells harboring CCR5 co-receptor after 4 to 6 days by p24 ELISA; type: functional, cell-based; conditions: Human immunodeficiency virus 1, JR-FL
[18] = test system: Human immunodeficiency virus 1; experiment: Antiviral activity against HIV-1 RF infected in human MT2 cells harboring CXCR4 co-receptor after 4 to 6 days; type: functional, cell-based; conditions: Human immunodeficiency virus 1, RF
[19] = test system: Human immunodeficiency virus 1; experiment: Antiviral activity against HIV-1 isolate CRF_BF by p24 ELISA; type: functional; conditions: Human immunodeficiency virus 1, isolate CRF_BF
[20] = test system: Human immunodeficiency virus 2; experiment: Antiviral activity against HIV2; type: functional
[21] = test system: Simian immunodeficiency virus; experiment: Antiviral activity against SIV; type: functional
Canis familiaris = experiment: Oral bioavailability in dog assessed as 1-(4-benzoylpiperazin-1-yl)-2-(4-methoxy-7-(3-methyl-1H-1,2,4-triazol-1-yl)-1H-pyrrolo[2,3-c]pyridin-3-yl)ethane-1,2-dione level; type: ADME, organism-based, Canis lupus familiaris; conditions: in vivo
[22] = Aqueous solubility of the compound at pH 1.5 to 8.2; type: physicochemical
Outline: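 Aqueous solubility measured over pH 1.5−8.2 at room temperature.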

Rhesus monkey = experiment: Oral bioavailability in monkey assessed as 1-(4-benzoylpiperazin-1-yl)-2-(4-methoxy-7-(3-methyl-1H-1,2,4-triazol-1-yl)-1H-pyrrolo[2,3-c]pyridin-3-yl)ethane-1,2-dione level; type: ADME, organism-based, Macaca mulatta; conditions: in vivo
[23] = test system: Human immunodeficiency virus 1; experiment: Antiviral activity against HIV1 infected in human assessed as decrease in viral load in plasma at 800 mg bid measured on day 8; type: functional
Outline: (§1)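 Eight-day monotherapy in HIV-1-infected subjects: 800 or 1800 mg given BID with a high-fat meal (n = 12 per arm, placebo n = 6). Plasma viral load was measured on day 8 and reported as mean decline in log10 copies/mL.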

Homo sapiens [24] = organism: Homo sapiens; experiment: Half life in human assessed as 1-(4-benzoylpiperazin-1-yl)-2-(4-methoxy-7-(3-methyl-1H-1,2,4-triazol-1-yl)-1H-pyrrolo[2,3-c]pyridin-3-yl)ethane-1,2-dione level; type: ADME
Rattus norvegicus = experiment: Oral bioavailability in rat assessed as 1-(4-benzoylpiperazin-1-yl)-2-(4-methoxy-7-(3-methyl-1H-1,2,4-triazol-1-yl)-1H-pyrrolo[2,3-c]pyridin-3-yl)ethane-1,2-dione level; type: ADME, organism-based; conditions: in vivo
[25] = Solubility of the compound in acetonitrile; type: physicochemical
[26] = Protein binding in human plasma; type: ADME, cell-free; conditions: read-out: PPB (converted)
[27] = Dissociation constant, pKa of the compound; type: physicochemical
[28] = Competitive inhibition of soluble CD4 binding to HIV-1 gp120 after 2 hrs by ELISA; set-up: species or system Human immunodeficiency virus 1
[29] = Inhibition of [3H]BMS-488043 binding to HIV-1 isolate JRFL gp120 after 60 mins by scintillation counting method; set-up: species or system Human immunodeficiency virus 1
[30] = test system: Human immunodeficiency virus 1; experiment: Inhibition of [3H]BMS-488043 binding to HIV-1 isolate JRFL gp120 assessed as association half life after 60 mins by scintillation counting method
[31] = test system: Human immunodeficiency virus 1; experiment: Antiviral activity against HIV-1 isolate MN infected in human MT2 cells harboring CXCR4 co-receptor after 4 to 6 days; type: functional, cell-based; conditions: Human immunodeficiency virus 1, isolate MN
[32] = test system: Human immunodeficiency virus 1; experiment: Antiviral activity against HIV-1 3B infected in human MT2 cells harboring CXCR4 co-receptor after 4 to 6 days; type: functional, cell-based; conditions: Human immunodeficiency virus 1, 3B
[33] = test system: Human immunodeficiency virus 1; experiment: Antiviral activity against HIV1 infected in human assessed as decrease in viral load in plasma at 1800 mg bid measured on day 8; type: functional; outline: as §1
[34] = Half life in human administered as capsule; type: ADME; conditions: po
[35] = Aqueous solubility of the compound at pH 7.4; type: physicochemical
Cytochrome P450 3A4 = Cytochrome P450 3A4 (Homo sapiens, UniProt P08684); experiment: Inhibition of CYP3A4 (unknown origin); type: ADME
Homo sapiens [36] = organism: Homo sapiens; experiment: Tmax in human assessed as 1-(4-benzoylpiperazin-1-yl)-2-(4,7-dimethoxy-1H-pyrrolo[2,3-c]pyridin-3-yl)ethane-1,2-dione level; type: ADME
Outline: (§2)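 Healthy volunteers received the phosphonooxymethyl prodrug orally over 25 to 800 mg. Plasma levels of the released parent were followed to derive tmax and t1/2.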

Homo sapiens [37] = organism: Homo sapiens; experiment: Half life in human assessed as 1-(4-benzoylpiperazin-1-yl)-2-(4,7-dimethoxy-1H-pyrrolo[2,3-c]pyridin-3-yl)ethane-1,2-dione level; type: ADME; outline: as §2
[38] = Oral bioavailability in cynomolgus monkey at 10 mg/kg; type: ADME, organism-based, Macaca fascicularis; conditions: in vivo
Outline: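 Oral dose of 10 mpk given as a solution in PEG 400/ethanol.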

[39] = Oral bioavailability in rat at 1 mg/kg; type: ADME, organism-based; conditions: in vivo
Outline: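 Rat oral dosing at 1 mpk as a nanosuspension.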

[40] = Aqueous solubility of the compound; type: physicochemical; conditions: buffer

Sequence of Cytochrome P450 3A4 (P08684 whole entry): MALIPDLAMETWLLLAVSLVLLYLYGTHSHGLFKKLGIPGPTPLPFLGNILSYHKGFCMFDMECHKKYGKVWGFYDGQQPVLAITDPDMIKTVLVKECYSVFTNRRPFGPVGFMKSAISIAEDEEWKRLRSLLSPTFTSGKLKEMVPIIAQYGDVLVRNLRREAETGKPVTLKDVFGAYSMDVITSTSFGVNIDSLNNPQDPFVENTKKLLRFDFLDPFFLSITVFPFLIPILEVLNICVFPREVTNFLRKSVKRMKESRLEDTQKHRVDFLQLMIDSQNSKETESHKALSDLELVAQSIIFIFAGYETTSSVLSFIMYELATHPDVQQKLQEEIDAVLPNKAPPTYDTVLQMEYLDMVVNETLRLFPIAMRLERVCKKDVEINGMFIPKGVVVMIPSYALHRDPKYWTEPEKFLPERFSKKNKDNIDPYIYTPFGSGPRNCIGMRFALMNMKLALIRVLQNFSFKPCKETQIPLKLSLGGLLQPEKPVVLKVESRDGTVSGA

Compound: COc1cnc(-n2cnc(C)n2)c2[nH]cc(C(=O)C(=O)N3CCN(C(=O)c4ccccc4)CC3)c12
- bioavailability [1]: 52%
- EC50 [2]: 0.34 nM
- EC50 [3]: 1.14 nM
- T1/2 [4]: 7.63 h
- EC50 [5]: 0.5 nM
- EC50 [6]: 57.6 nM
- solubility [7]: 20 µg/mL (≈ 42.2 µM)
- EC50 [8]: 3.75 nM
- EC50 [9]: 2.24 nM
- EC50 [10]: 1.77 nM
- EC50 [11]: 0.7 nM
- EC50 [12]: 1.7 nM
- EC50 [13]: 0.1 nM
- EC50 [14]: > 100 nM
- EC50 [15]: 2.2 nM
- EC50 [16]: 0.14 nM
- EC50 [17]: 0.4 nM
- EC50 [18]: > 2000 nM
- EC50 [19]: 3.09 nM

Compound: O=C(C(=O)N1CCN(C(=O)c2ccccc2)CC1)c1c[nH]c2c(-c3ncon3)ncc(F)c12
- EC50 [16]: 1.3 nM

Compound: COc1cnc(-n2cc(C)cn2)c2[nH]cc(C(=O)C(=O)N3CCN(C(=O)c4ccccc4)CC3)c12
- EC50 [16]: 0.41 nM

Compound: O=C(C(=O)N1CCN(C(=O)c2ccccc2)CC1)c1c[nH]c2ccccc12
- EC50 [20]: > 200000 nM
- EC50 [21]: > 200000 nM

Compound: COc1cnc(-n2cnc(C)n2)c2c1c(C(=O)C(=O)N1CCN(C(=O)c3ccccc3)CC1)cn2COP(=O)(O)O.NC(CO)(CO)CO [FOSTEMSAVIR TROMETHAMINE]
- bioavailability (Canis familiaris): 80 to 122%
- solubility [22]: > 11000 µg/mL
- bioavailability (Rhesus monkey): 80 to 122%
- Activity [23]: <1 log10/ml
- t1/2 (Homo sapiens [24]): 1.5 h
- bioavailability (Rattus norvegicus): 80 to 122%

Compound: COc1cnc(Br)c2[nH]cc(C(=O)C(=O)N3CCN(C(=O)c4ccccc4)CC3)c12
- solubility [25]: < 500 µg/mL

Compound: COc1ccnc2[nH]cc(C(=O)C(=O)N3CCN(C(=O)c4ccccc4)C[C@H]3C)c12
- fraction unbound [26]: 0.27
- pKa [27]: 2.9 to 9.6
- IC50 [28]: 100 nM

Compound: COc1ncc(OC)c2c(C(=O)C(=O)N3CCN(C(=O)c4ccccc4)CC3)c[nH]c12
- Kd [29]: 19.1 nM
- T1/2 [4]: 0.717 h
- EC50 [5]: 4.7 nM
- T1/2 [30]: 2 to 3 min
- fraction unbound [26]: 0.05
- EC50 [6]: ≥ 871 nM
- EC50 [31]: > 1000 nM
- EC50 [32]: 160 nM
- pKa [27]: 2.9 to 9.3
- EC50 [11]: 4.1 nM
- Activity [33]: 0.96 log10/ml
- EC50 [12]: 23 nM
- EC50 [15]: 17.4 nM
- Activity [23]: 0.72 log10/ml
- IC50 [28]: 87 nM
- EC50 [17]: 3 nM
- EC50 [18]: > 2000 nM
- half-life [34]: 10 h

Compound: O=C(C(=O)N1CCN(C(=O)c2ccccc2)CC1)c1c[nH]c2c(-n3ccnn3)ncc(F)c12
- solubility [35]: 7 µg/mL (≈ 15.6 µM)

Compound: COc1cnc(-n2ccnn2)c2[nH]cc(C(=O)C(=O)N3CCN(C(=O)c4ccccc4)CC3)c12
- EC50 [16]: 0.78 nM

Compound: COc1cnc(-n2cncn2)c2[nH]cc(C(=O)C(=O)N3CCN(C(=O)c4ccccc4)CC3)c12
- IC50 (Cytochrome P450 3A4): 1000 nM
- EC50 [16]: 0.21 nM

Compound: COc1cnc(OC)c2c1c(C(=O)C(=O)N1CCN(C(=O)c3ccccc3)CC1)cn2COP(=O)(O)O.NCCCC[C@H](N)C(=O)O
- Tmax (Homo sapiens [36]): 0.5 to 1 h
- t1/2 (Homo sapiens [37]): 1.5 h

Compound: O=C(C(=O)N1CCN(C(=O)c2ccccc2)CC1)c1c[nH]c2cccc(F)c12
- bioavailability [38]: 100%
- bioavailability [39]: 4%
- solubility [40]: 5 µg/mL (≈ 13.2 µM)

Compound: COc1cnc(-n2ccc(C)n2)c2[nH]cc(C(=O)C(=O)N3CCN(C(=O)c4ccccc4)CC3)c12
- EC50 [16]: 0.11 nM
